The results in this text go back to ChEMBL document CHEMBL2169863, “Discovery, structure-activity relationship, and biological evaluation of noninhibitory small molecule chaperones of glucocerebrosidase” (J Med Chem, 2012).

The nature of data set [1]: Activation of alpha-galactosidase using 4-MU-alpha-galactose as substrate.
Data set [2] has as its target Lysosomal alpha-glucosidase (Homo sapiens) (UniProt P10253). The data set is described as follows: Activation of alpha-glucosidase using 4-MU-alpha-glucose as substrate.
The test system of data set [3] is T1, Lysosomal acid glucosylceramidase (Homo sapiens), P04062 [N409S].
T1 sequence (whole entry): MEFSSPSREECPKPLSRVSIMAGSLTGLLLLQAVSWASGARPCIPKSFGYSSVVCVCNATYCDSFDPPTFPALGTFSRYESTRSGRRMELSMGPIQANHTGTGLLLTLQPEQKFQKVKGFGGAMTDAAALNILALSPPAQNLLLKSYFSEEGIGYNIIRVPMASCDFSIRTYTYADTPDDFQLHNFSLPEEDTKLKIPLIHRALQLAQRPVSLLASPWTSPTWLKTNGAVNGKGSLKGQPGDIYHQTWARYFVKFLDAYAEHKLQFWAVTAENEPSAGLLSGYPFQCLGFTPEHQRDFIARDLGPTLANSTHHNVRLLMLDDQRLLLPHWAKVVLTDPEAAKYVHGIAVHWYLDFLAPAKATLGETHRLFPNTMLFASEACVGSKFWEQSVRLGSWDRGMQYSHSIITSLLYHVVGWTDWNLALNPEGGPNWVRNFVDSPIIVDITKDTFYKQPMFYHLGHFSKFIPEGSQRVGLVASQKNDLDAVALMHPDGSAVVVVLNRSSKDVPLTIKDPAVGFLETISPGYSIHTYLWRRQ
The data set is described as follows: Activation of Glucocerebrosidase N370S/N370S mutant translocation to lysosome in Gaucher patient dermal fibroblasts incubated for 6 days by LAMP2 colocalization-based laser scanning confocal microscopic analysis relative to vehicle-treated control. The method in brief: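 N370S/N370S Gaucher dermal fibroblasts were treated 6 days at 1, 5 or 25 μM, with DMSO vehicle control. Cells were fixed in 3% paraformaldehyde, permeabilized with Triton-X and stained with anti-GCase R386 (Alexa555), anti-LAMP-2 (Alexa488) and DAPI. Confocal imaging used constant laser settings, scoring GCase/LAMP-2 colocalization.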

Data set [4] shares this test system. Kind of data set: Activation of glucocerebrosidase N370S mutant in Gaucher patient spleen homogenates using 4-methylumbelliferone-Glc as substrate assessed as half-maximal activation concentration incubated for 5 mins prior to substrate addition measured after 30 to 45 mins by fluorimetric analysis. It counts as tissue-based. The gist of the method: (§1)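 Spleen homogenate (27 μg final) in pH 5 citrate/phosphate buffer with KCl, NaCl, MgCl₂ and 0.01% Tween-20. Compound was titrated 0.5 nM to 58 μM and preincubated 5 min at room temperature. Reaction used 1 mM 4MU-Glc for 30−45 min at 37 °C and was stopped with NaOH/glycine pH 10. Read-out was fluorescence at Ex 365/Em 440 nm. AC₅₀ is the average of N = 2.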

The target of data set [5] is T2, Lysosomal acid glucosylceramidase (Homo sapiens, UniProt P04062).
T2 sequence (P04062 whole entry): T1 sequence (whole entry) with S409N
Kind of data set: Inhibition of wild type glucocerebrosidase using 4-methylumbellifereno-Glc as substrate incubated for 5 mins prior to substrate addition measured after 20 mins by fluorimetric analysis.

The target of data set [6] is T2, Lysosomal acid glucosylceramidase. The data set is described as follows: Inhibition of wild type glucocerebrosidase in human spleen homogenate using 4-methylumbellifereno-Glc as substrate incubated for 5 mins prior to substrate addition measured after 20 mins by fluorimetric analysis. In kind it is tissue-based.
Data set [7] deals with T3, Lysosomal acid glucosylceramidase (Homo sapiens, UniProt P04062, N409S). Kind of data set: Inhibition of glucocerebrosidase N370S mutant in Gaucher patient spleen homogenate using 4-methylumbellifereno-Glc as substrate incubated for 5 mins prior to substrate addition measured after 20 mins by fluorimetric analysis. In kind it is tissue-based.
The target in data set [8] is T3, Lysosomal acid glucosylceramidase. The data set is described as follows: Inhibition of glucocerebrosidase N370S mutant using 4-methylumbellifereno-Glc as substrate incubated for 5 mins prior to substrate addition measured after 20 mins by fluorimetric analysis.
Data set [9] has as its system T1, Lysosomal acid glucosylceramidase (Homo sapiens), P04062 [N409S]. Kind of data set: Activation of glucocerebrosidase N370S mutant using 4-methylumbelliferone-beta-Glc as substrate incubated for 5 mins prior to substrate addition measured after 30 to 45 mins by HPLC analysis. The gist of the method:
(§2)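 N370S/N370S patient spleen homogenate at 140 μg/well. Compound was tested at 9 concentrations, 1:2 dilutions from 50 μM. Substrate was 2 mM 4MU-Glc or the C12-BODIPY substrate at 25 μM; other conditions as the plate assay. Stopped reactions were separated on C18 HPLC with fluorescence detection: 4MU at 365/440 nm, C12-BODIPY-Cer at 506/540 nm.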

In data set [10] the test system is Liver. Kind of data set: Metabolic stability in CD1 mouse liver microsomes assessed as compound remaining at 1 uM after 60 mins by LC/MS/MS analysis in absence of NADPH. In kind it is ADME, Microsome. Particulars: 1 h. The gist of the method: (§3)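 Compound at 1 μM was incubated in duplicate with CD-1 mouse liver microsomes at 37 °C in 100 mM potassium phosphate pH 7.4 with 3 mM MgCl₂, with or without 2 mM NADPH, for 60 min. Reaction was quenched in cold acidified MeCN with internal standard. Parent was quantified by LC−MS/MS as percent of time zero.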

Data set [11] concerns T1, Lysosomal acid glucosylceramidase (Homo sapiens), P04062 [N409S]. Kind of data set: Activation of glucocerebrosidase N370S mutant using C12-BODIPY-GlcCer as substrate assessed as half-maximal activation concentration incubated for 5 mins prior to substrate addition measured after 30 to 45 mins by HPLC analysis. The gist of the method: as §2
Data set [12] relates to Liver. The data set is described as follows: Metabolic stability in CD1 mouse liver microsomes assessed as compound remaining at 1 uM after 60 mins by LC/MS/MS analysis in presence of NADPH. In kind it is ADME, Microsome. The settings on record: 1 h. The method in brief:
as §3

Data set [13] deals with T4, Lysosomal acid glucosylceramidase (Homo sapiens) (UniProt P04062).
T4 sequence (whole entry): T1 sequence (whole entry) with S409N
The data set is described as follows: Activation of wild type glucocerebrosidase in human spleen homogenate using resorufin beta-D-glucopyranoside as substrate incubated for 5 mins prior to substrate addition measured after 30 to 45 mins by fluorimetric analysis. In kind it is tissue-based. The method in brief:
(§4)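 Spleen homogenate (27 μg final) in pH 5 citrate/phosphate buffer with 0.01% Tween-20. Compound was titrated 0.5 nM to 58 μM and preincubated 5 min at room temperature. Resorufin β-D-glucopyranoside was 15 μM final, incubated 30−45 min at 37 °C and stopped with 1 M Tris-HCl pH 8.0. Read-out was fluorescence at Ex 573/Em 610 nm.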

The target of data set [14] is T4, Lysosomal acid glucosylceramidase (Homo sapiens). Kind of data set: Activation of wild type glucocerebrosidase using resorufin beta-D-glucopyranoside as substrate incubated for 5 mins prior to substrate addition measured after 30 to 45 mins by fluorimetric analysis. The method in brief: (§5)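 Purified recombinant enzyme at 5 nM final: wt in citrate/KH₂PO₄ pH 5.9, N370S at pH 7, with 0.01% Tween-20. Compound was preincubated 5 min at room temperature. Resorufin β-D-glucopyranoside was 15 μM final for 30−45 min at 37 °C, stopped with Tris-HCl pH 8.0. Read-out was fluorescence at Ex 573/Em 610 nm.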

Data set [15] shares this target. Kind of data set: Activation of wild type glucocerebrosidase in human spleen homogenate using 4methylumbelliferone-Glc as substrate assessed as half-maximal activation concentration incubated for 5 mins prior to substrate addition measured after 30 to 45 mins by fluorimetric analysis. It counts as tissue-based. The gist of the method:
as §1

Data set [16] relates to T1, Lysosomal acid glucosylceramidase (Homo sapiens), P04062 [N409S]. The data set is described as follows: Activation of glucocerebrosidase N370S mutant using resorufin beta-D-glucopyranoside as substrate incubated for 5 mins prior to substrate addition measured after 30 to 45 mins by fluorimetric analysis. The gist of the method: as §5
Data set [17] shares this test system. Kind of data set: Activation of glucocerebrosidase N370S mutant using 4methylumbelliferone-Glc as substrate assessed as half-maximal activation concentration incubated for 5 mins prior to substrate addition measured after 30 to 45 mins by fluorimetric analysis. The gist of the method: (§6)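 Purified recombinant enzyme at 5 nM final: wt in citrate/KH₂PO₄ pH 5.9, N370S at pH 7, both with 0.01% Tween-20. Compound was titrated 0.5 nM to 58 μM and preincubated 5 min at room temperature. Reaction used 1 mM 4MU-Glc for 30−45 min at 37 °C and was stopped at pH 10. Read-out was fluorescence at Ex 365/Em 440 nm.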

The species entered for another data set is Homo sapiens. The data set is described as follows: Ratio of half-maximal activation concentration for glucocerebrosidase N370S (unknwon origin) to half-maximal activation concentration for glucocerebrosidase N370S in Gaucher patient spleen homogenate. In kind it is tissue-based.
Data set [18] concerns T1, Lysosomal acid glucosylceramidase (Homo sapiens), P04062 [N409S]. Kind of data set: Activation of glucocerebrosidase N370S mutant in Gaucher patient spleen homogenate using resorufin beta-D-glucopyranoside as substrate incubated for 5 mins prior to substrate addition measured after 30 to 45 mins by fluorimetric analysis. In kind it is tissue-based. The gist of the method: as §4

Data set [19] has as its target T4, Lysosomal acid glucosylceramidase (Homo sapiens). The data set is described as follows: Ratio of half-maximal activation concentration for wild type glucocerebrosidase to half-maximal activation concentration for wild type glucocerebrosidase in human spleen homogenate. In kind it is tissue-based.
Data set [20] has the same target. The data set is described as follows: Activation of wild type glucocerebrosidase using 4methylumbelliferone-Glc as substrate assessed as half-maximal activation concentration incubated for 5 mins prior to substrate addition measured after 30 to 45 mins by fluorimetric analysis. The gist of the method: as §6
In data set [21] the target is T3, Lysosomal acid glucosylceramidase. The data set is described as follows: Inhibition of glucocerebrosidase N370S mutant in Gaucher patient spleen homogenate using 4-methylumbellifereno-Glc as substrate incubated for 5 mins prior to substrate addition measured after 30 to 45 mins by fluorimetric analysis.

Usually IC50 stands for the concentration that inhibits the measured activity by half.

Structures are written as SMILES. Positions count from the first letter of the chain named. Calls of active or inactive are those of the source. Unless noted, no cut-off for these calls is given here.

Turning to `Cc1cc(C)n2ncc(C(=O)NCCCCO)c2n1`, the outcome in data set [1], in data set [2], in [3] and in [4] was inactive.
On to `O=S(=O)(c1ccc2ccccc2c1)N1CCN(c2nc(-c3cccs3)nc3ccccc23)CC1`, for which the 50% inhibitory concentration (IC50) in [5] is 8900 nM; in data set [6], 280 nM; in [7] it was 330 nM; in data set [8], “Not Active”.
In the case of `Cc1cc(C)n2ncc(C(=O)Nc3ccc(Br)cc3)c2n1`, the Activity result was “Dose-dependent effect” in data set [9] and 2.06 µM in [4]. Also, the result in data set [1], in data set [2] and in data set [11] was inactive. Further, the results for the Stability in the data set on Liver [10] and in the data set on Liver [12] were 86% and 12%, respectively.
On to `S=C(NCCCc1c[nH]cn1)NCCCN(Cc1ccc(Cl)c(Cl)c1)c1ccc(Br)cn1`, for which the IC50 turned out to be 710 nM in data set [5], 360 nM in data set [6] and 2500 nM in data set [8] (read-out: IC50).
In the case of `Cc1cc(C)n2ncc(C(=O)Nc3ccc(Cl)c(Cl)c3)c2n1`, the result in [13], in [14], in data set [1], in [16], in [2] and in data set [18] was inactive. Further, the Activity was 4.47 µM in data set [15], 15.9 µM in [17], 14.1 µM in data set [20] and 3.66 µM in [4]. Besides, the Ratio (in the data set listed under Homo sapiens; in data set [19]) was 3 throughout.
Regarding `COc1ccc(Cl)cc1Nc1nc(NCCO)nc(N2CCCC2)n1`, in [21], the IC50 entry is on record as “Not Active”.
On the same count and under the same terms, in the case of `CCc1nnc(NC(=O)c2ccc(NS(=O)(=O)c3ccccc3)cc2)s1` it was “Not Active”.
`Cc1cc(C)n2ncc(C(=O)Nc3ccc(C(F)(F)F)cc3)c2n1`: the values for the Activity entry in data set [9] and in data set [4] were “Dose-dependent effect” and 1.46 µM, respectively. In addition, the outcome in data set [1], in data set [2] and in data set [11] was inactive. Moreover, the Stability in the data set on Liver [10] is on record as 100%; in the data set on Liver [12], 83%.
